Sampled rows, rich in hits. Any-hit rate of the full collection: about 3.3%.
PRMT1 FP inh: inhibitors of human PRMT1; Q99873; inhibition, % at 2.79 µM; 1.3% of 370,000 active; recombinant PRMT1, activity-based probe fluorescence polarization; AID 652257;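 active = inhibition above about 21% made by adding two undisclosed values, limit read from the data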
Target sequence (Q99873 whole entry, looked up): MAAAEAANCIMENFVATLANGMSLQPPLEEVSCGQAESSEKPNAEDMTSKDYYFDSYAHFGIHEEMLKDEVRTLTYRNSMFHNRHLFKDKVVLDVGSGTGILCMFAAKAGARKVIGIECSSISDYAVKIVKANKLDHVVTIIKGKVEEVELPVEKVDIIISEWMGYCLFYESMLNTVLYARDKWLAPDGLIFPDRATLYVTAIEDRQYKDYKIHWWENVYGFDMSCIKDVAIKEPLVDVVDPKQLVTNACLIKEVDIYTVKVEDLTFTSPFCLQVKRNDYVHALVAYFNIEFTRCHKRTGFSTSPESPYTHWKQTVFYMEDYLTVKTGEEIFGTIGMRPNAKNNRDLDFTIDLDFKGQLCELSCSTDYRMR
LEDGF integ inh: blocks HIV-1 LEDGF/p75-dependent DNA integration; TR-FRET IN-LEDGF/p75 DNA integration, Eu/Cy5; inhibition, % at 3.7 µM; 0.64% of 370,000 active;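 active = inhibition above the screen-wide mean plus 3 SD, cut at about 13% in these data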;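 also: signal is the Cy5 over europium emission ratio at 671 and 618 nm; 0% = plate median of compound wells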
TDP2 absorb: blocks human TDP2 phosphodiesterase activity; O95551; recombinant TDP2, T5PNP hydrolysis, p-nitrophenol absorbance 415 nm; inhibition, % at 12.8 µM; 0.34% of 370,000 active;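 active = inhibition above the mean of all tested compounds plus 3 SD, set per campaign, cut at about 25% in these data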;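 also: 0% = DMSO with enzyme and 100% = buffer with substrate but no TDP2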
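Material: recombinant human TDP2; quantity: TDP2 enzyme at 120 nM final; medium: Tris-HCl pH 7.5 with MgCl2; compound: single concentration, 12.8 µM nominal, with 1% DMSO; incubation: 2 h enzyme incubation at 37 °C; signal: epi absorbance; measure: percent inhibition; benchmarks: high control without enzyme, low control DMSO plus TDP2; repeats: singlicate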
SIAE primary: inhibitors of human sialic acid acetylesterase SIAE; inhibition, % at 9.66 µM; 0.69% of 370,000 active; Q9HAT2; AID 1053197; SIAE FP-Rh probe binding, fluorescence polarization;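 active = inhibition above a cutoff: mean of compounds within the control limits plus 3 SD of those, cut at about 17% in these data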;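 also: 0% = plate median of compound wells and 100% = probe without SIAE protein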
UHRF1 MBD2 ctr: blocks human UHRF1 binding to methylated DNA | Q96T88 | UHRF1 binding to methylated oligo, TR-FRET | inhibition, % at 4.4 µM | 0.75% of 370,000 active | AID 687016; in the data active = inhibition above about 21%;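 also: UHRF1 SRA domain binding a hemimethylated CpG hairpin DNA probe; 0% = median of test compound wells and 100% = reference inhibitor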
MBD2 inh: MBD2-methylated oligo binding inhibition; TR-FRET, MBD2 binding to methylated oligonucleotide; 0.31% of 370,000 active; AID 686964; inhibition, % at 4.4 µM; Q9UBB5; in the data active = inhibition above about 13%
PRMT1 inh conf: PRMT1 (human) inhibition, FP confirmation | shares compounds with PRMT1 FP inh | recombinant His-PRMT1, activity-based probe fluorescence polarization | inhibition, % at 2.79 µM | 42% of 3,300 active | AID 687036;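 active = mean inhibition across replicates above the hit cutoff derived for the earlier primary screen, cut at about 22% in these data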
* hit, by the source's call; · = no result given.

SMILES	PRMT1 FP inh	LEDGF integ inh	TDP2 absorb	SIAE primary	UHRF1 MBD2 ctr	MBD2 inh	PRMT1 inh conf
CCC1(CC)Cc2ccccc2C(CC(=O)N2CCOCC2)=N1	35*	4	-31	1	3	-3	31*
O=C(O)C1CSC(c2coc3ccccc3c2=O)N1 (stereo not given)	51*	-4	-3	-8	1	1	35*
CCc1ccc(NC(=O)C(C)Sc2nc(-c3ccco3)c(C#N)c(=O)[nH]2)cc1 (stereo not given)	26*	8	24	-13	1	2	38*
CCN(CC)C(=O)CC[C@H]1CC[C@]2(CCCN(Cc3cccc4ccccc34)C2)O1	1	1	4	2	-1	-5	·
COc1ccc2c(CC(=O)N[C@@H](Cc3ccccc3)C(=O)O)cc(=O)oc2c1C	-7	3	-9	-2	-2	8	·
COc1ccc(OC)c(N=c2ssnc2Cl)c1	75*	-2	-3	2	-3	4	81*
N#CC1=C2SCN(Cc3ccco3)CN2C(=O)CC1c1c(F)cccc1Cl (stereo not given)	52*	7	-1	8	-4	3	8
COC(=O)C12C=C3CC(c4ccc(C)s4)=C3C(=O)N1Cc1[nH]c3ccccc3c1C2 (stereo not given)	-3	-1	-7	5	-2	2	·
CC(C)c1cc(C(C)C)c(S(=O)(=O)N2CCCC(C(=O)N3CCN(Cc4ccccc4)CC3)C2)c(C(C)C)c1 (stereo not given)	-1	-3	-1	3	-1	-1	·
CCOCCCNC(=S)N1CCN(c2nc(-c3ccc(F)cc3)cs2)CC1	-3	3	-2	9	-2	-5	·
O=C1CC[C@@H](O)CCN1CC[C@H](Sc1ccccc1)c1ccccc1	-1	1	-10	-3	4	2	·
COc1cc(OC)cc(C(=O)/C=C2\Sc3ccccc3N2C)c1	0	-2	9	6	1	-1	·
O=S1(=O)C=CCN1Cc1cn(Cc2cccc(C(F)(F)F)c2)nn1	0	-3	-8	-6	6	5	·
CCOC(=O)c1c(NC(=O)c2ccco2)sc2c1CCCCC2	-1	2	-3	2	-1	-1	·
N#Cc1cc2c(nc1SCc1ccncc1)CCC2	38*	2	-4	1	2	-9	13
c1ccc(-c2nnnn2-c2ccccc2)cc1	3	-3	6	1	0	2	·
CNc1ccc(S(=O)(=O)NCC(=O)NCCCc2ccccc2)cc1[N+](=O)[O-]	27*	-1	3	5	-9	-4	34*
Cc1cc(Cl)ccc1NC(=O)CN1C(=O)NC2(CCCC2)C1=O	-1	3	-4	-2	2	1	·
NC(=O)/C=C/C(=O)Nc1ccc(Cl)cc1	87*	-4	7	-1	-1	-3	32*
O=S(=O)(NCC1CCCO1)c1ccc(Br)cc1 (stereo not given)	-6	2	24	1	2	-4	·
CN1/C(=C\C(=O)c2cccs2)Sc2ccccc21	42*	-2	-26	2	-7	-2	5
O=C(Nc1ccc(F)cc1)OCCN1CCCC12CCC(c1ccccc1)CC2 (stereo not given)	5	-1	-3	-1	1	7	·
O=C1CCCCC1Nc1ccc(Cl)cc1 (stereo not given)	1	2	4	1	8	-2	·
O=C(O)C1C2C=CC(O2)C1C(=O)Nc1ccccc1C(F)(F)F (stereo not given)	85*	2	-9	7	-2	-1	24*
COc1ccc(C(=O)NC(=S)NC2CCSC2=O)cc1 (stereo not given)	29*	4	3	7	-2	-1	7
O=C(C1CCCCC1)N1CCN(C(=O)C2CCCCC2)CC1	2	-9	-11	0	2	2	·
